Screening results as filed in PubChem BioAssay.
An excerpt weighted towards active compounds, which were near 3.8% of everything screened.
KCNQ1 pot: potentiates or activates the human KCNQ1 potassium channel; AID 2648; CHO-K1 KCNQ1, thallium flux FluxOR fluorescence; hits give high values; B-score at 10 µM; P51787; actives 0.35% (n = 310,000);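 active = fluorescence ratio B-score, a plate-corrected score, at least three library SD, with initial intensity B-score within 5 SD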
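assay system = CHO-K1 cells stably expressing KCNQ1 | medium = assay buffer, equal DMSO in all wells | timing = 37 °C overnight plating, 90-min dark dye load, 20-min compound pretreatment | measured by = kinetic FluxOR thallium fluorescence, 10-s 1-Hz baseline, 110-s post-stimulus read | measure = fluorescence change relative to baseline, converted to B score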
KCNQ1 inh: inhibitors of human KCNQ1 potassium channel; P51787; CHO-K1 KCNQ1, FluxOR thallium flux fluorescence; hits give high values; B-score at 10 µM; actives 1.3% (n = 310,000); AID 2642;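 active = compounds whose thallium flux B-score, printed positive for inhibition, exceeds three library SD while starting fluorescence stays within three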;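 note: channel opened by potassium depolarization with thallium stimulus after 20 min compound exposure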
Kir21 inh: blocks the mouse Kir2.1 inward-rectifier potassium channel. AID 1672. actives 0.85% (n = 310,000). B-score at 10 µM. P35561. HEK293-Kir2.1, FluxOR thallium flux fluorescence; hits give low values;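 active = fluorescence ratio B-score at or below minus 3 SD of library scores, with starting-brightness B-score within 2 SD, cut at about -4.2 in these data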;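 note: channel flux triggered by added potassium and thallium sulfate stimulus; B-score of peak minus minimum fluorescence over baseline after thallium stimulus; more negative B-score means stronger Kir2.1 block with less thallium influx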
Target sequence (P35561 whole entry, looked up): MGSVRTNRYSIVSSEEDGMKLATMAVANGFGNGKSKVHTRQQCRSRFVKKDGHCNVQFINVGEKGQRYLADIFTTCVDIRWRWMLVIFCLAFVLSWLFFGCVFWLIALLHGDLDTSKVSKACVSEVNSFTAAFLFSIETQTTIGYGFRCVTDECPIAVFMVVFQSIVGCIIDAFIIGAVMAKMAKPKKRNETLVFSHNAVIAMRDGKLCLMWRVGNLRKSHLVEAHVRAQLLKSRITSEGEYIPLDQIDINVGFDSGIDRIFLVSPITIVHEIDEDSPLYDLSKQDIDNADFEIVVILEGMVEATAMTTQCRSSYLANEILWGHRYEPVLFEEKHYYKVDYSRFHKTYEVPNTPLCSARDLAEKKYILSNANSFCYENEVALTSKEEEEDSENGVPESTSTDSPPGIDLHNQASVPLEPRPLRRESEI
KCNK3 block: human KCNK3 channel inhibition, primary screen; O14649; CHO-KCNK3 thallium flux, FluxOR fluorescence; hits give low values; B-score at 10 µM; actives 0.84% (n = 340,000); AID 602410;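 active = B-score under library mean minus 4 SD, starting fluorescence ratio at most library mean plus 5 SD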;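 note: more negative B-score means stronger inhibition of thallium flux through KCNK3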
hERG protect: shields human hERG channel from block by proarrhythmic agents; AID 1511; CHO-hERG, FluxOR thallium flux, dofetilide IC70 present; activation (rescue from dofetilide block), less the hit threshold, % at 10 µM; actives 0.51% (n = 310,000);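 active = activation above the mean of controls blocked by dofetilide plus 5 SD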;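 note: thallium influx through hERG after potassium depolarization seen as dye fluorescence rise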
KCNK9 block: blocks the human KCNK9 two-pore domain potassium channel. HEK293 KCNK9, FluxOR thallium flux fluorescence; hits give low values. actives 1.2% (n = 310,000). B-score at 10 µM;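 active = ratio B-score over 3 SD below the library mean, with starting fluorescence within 5 SD of its mean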;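 note: negative B-score means less thallium flux so channel inhibition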
KCNK3 inh conf: confirmation of human KCNK3 two-pore domain potassium channel inhibitors | actives 99% (n = 2,400) | shares compounds with KCNK3 block | AID 651638 | ratio percent of control, % at 10 µM | CHO-KCNK3 thallium flux, FluxOR fluorescence; 0% buffer, 100% carvedilol maximal block;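 active = ratio percent of control, averaged over triplicates, above buffer control mean plus 5 SD, cut at about 64% in these data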;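 note: ratio is the fluorescence rise from min to max over baseline after thallium stimulus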
KCNK3 noninduced: activity in cells without induced KCNK3 expression. shares compounds with KCNK3 block. non-induced KCNK3 parental cells, FluxOR thallium flux; hits give low values. thallium flux ratio (lower = more inhibition) at 10 µM. actives 40% (n = 2,400);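 active = thallium flux ratio, averaged over three wells, more than 5 SD below the buffer control mean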;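 note: host cells are CHO cells without KCNK3 induction; ratio is peak minus trough fluorescence over baseline then normalized to buffer controls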
Starred values were filed as active, the others as inactive; i = inactive; . = no result shown.

SMILES | KCNQ1 pot | KCNQ1 inh | Kir21 inh | KCNK3 block | hERG protect | KCNK9 block | KCNK3 inh conf | KCNK3 noninduced
O=C(NCCO)c1c(O)c2cccc3c2n(c1=O)CC3 | i | i | 0.2 | i | -7.4 | i | . | .
Cc1cccnc1Nc1nc(-c2ccccn2)cs1 | i | i | 1.33 | i | -6.9 | i | . | .
Cc1cccc(NC(=O)c2c(-c3ccccc3)noc2C)n1 | i | i | -1.57 | i | -15.7 | i | . | .
COc1ccc(CN(CCN)C2CC(C)N(C)CC2C)cc1 (stereo not given) | i | i | 0.47 | i | -1.2 | i | . | .
COc1cc(CN(C)C(C)C(=O)Nc2ccc([N+](=O)[O-])cc2Cl)ccc1OC(F)F (stereo not given) | i | i | -0.14 | i | -12.2 | i | . | .
COc1ccc2nc(Nc3nc(CSc4nnnn4-c4ccccc4)cc(=O)[nH]3)nc(C)c2c1 | i | i | -0.23 | i | -16.8 | i | . | .
CCCN(CCC)c1nc(C#N)nc(N(CCC)CCC)n1 | i | i | -0.91 | -11.2* | -19.2 | i | 101.7* | i
COC(=O)c1cc(NC2c3ccccc3C(=O)N2c2cccnc2)cc(C(=O)OC)c1 (stereo not given) | i | i | -0.07 | -9.04* | -16.5 | i | 119.3* | 0.154*
Cc1ccc(NC(=O)/C=C/c2ccco2)cc1S(=O)(=O)N1CCCCCC1 | i | i | -0.02 | -9.39* | -6.4 | i | 124.0* | 0.121*
O=C(c1ccc(COc2ccc(Cl)cc2)o1)N1CCN(Cc2ccc3c(c2)OCO3)CC1 | i | i | -1.32 | -9.8* | -17.0 | i | 146.0* | 0.113*
Cc1cc(C)nc(/N=C(\N)Nc2ccc(C(C)C)cc2)n1 | i | i | -1.28 | i | -11.0 | i | . | .
CC(=O)c1cccc(S(=O)(=O)Nc2ccc3nc(C)sc3c2)c1 | i | i | -0.08 | i | -13.7 | i | . | .
CC(C)C(C(=O)NCC1CCCO1)N(Cc1ccccc1)C(=O)CNS(=O)(=O)c1ccccc1 (stereo not given) | i | i | 0.84 | i | -8.2 | i | . | .
CC(C1CC1)N(Cc1ccccc1)C(=S)Nc1ccccc1 (stereo not given) | i | i | -0.75 | -11.7* | -7.7 | i | 113.0* | i
CCOC(=O)/C(N=Nc1c(C)n(C)n(-c2ccccc2)c1=O)=C(/O)c1ccccc1 | i | i | 0.12 | -8.87* | -3.8 | i | 109.0* | i
Cc1ccc(N/C(N)=N/c2nc(C)cc(C)n2)cc1 | i | i | -0.02 | i | -7.0 | i | . | .
COc1ccc2c(c1)-c1nc(/N=C/c3ccc(O)cc3)sc1CC2 | . | . | . | i | . | . | . | .
C=CCOc1ccc(C(=O)c2ccccc2)c(OCC(=O)NC2(C#N)CCCC2)c1 | i | i | 1.61 | -8.7* | -12.2 | i | 89.7* | i
Cn1cc([C@@H]2C[C@H]3CN(Cc4cccc(Cl)c4)C(=O)[C@]34CCCN24)c(-c2ccccc2)n1 | i | i | -1.87 | -9.73* | -5.9 | -7.27* | 99.7* | i
COc1cccc(CN(C)Cc2cc(=O)oc3c(C)c(C)ccc23)c1 | i | i | 1.32 | -10.7* | -9.8 | i | 124.7* | 0.144*
C(=C\CSc1nnnn1-c1ccccc1)/CSc1nnnn1-c1ccccc1 | i | i | -1.85 | -9.68* | -14.8 | i | 106.3* | i
FC(F)(F)C1=Nc2cccc3cccc(c23)N1 | . | . | . | -13.3* | . | . | 127.3* | 0.106*
C(=C/c1nccc2c1[nH]c1ccccc12)/c1ccc2c(c1)OCO2 | i | i | -0.55 | -11* | -12.7 | i | 99.3* | i
COC(=O)Cc1csc(Nc2ccc(F)c(Cl)c2)n1 | i | i | 0.05 | i | -11.7 | i | . | .
CCOc1ccccc1NC(=O)N1CCc2ccccc2C1 | i | i | 0.91 | -8.97* | -14.7 | i | 84.3* | i
SMILES | KCNQ1 pot | KCNQ1 inh | Kir21 inh | KCNK3 block | hERG protect | KCNK9 block | KCNK3 inh conf | KCNK3 noninduced
Cc1ccc(NC(=O)CNc2cccc(S(=O)(=O)N3CCCCC3)c2)cc1F | i | i | -3.24 | i | -17.1 | -7.63* | 96.3* | i
Cc1ccc(NC(=O)c2ccc(F)cc2)cc1S(=O)(=O)N1CCCCCC1 | i | i | -0.98 | -10.8* | -11.7 | i | 101.0* | i
Cc1cc(C)cc(OCC(=O)Nc2ccccc2N2CCCCC2)c1 | i | i | -1.92 | -10.2* | -0.8 | i | 94.0* | i
COc1cccc(C(=O)COc2cccc(NC(=O)c3ccco3)c2)c1 | i | i | -0.52 | -10.1* | -7.9 | -7.34* | 120.0* | 0.14*
O=C(Cc1ccccc1F)Nc1ccccc1N1CCCC1 | i | i | -4.11 | -9.07* | -8.7 | i | 89.3* | i
Cc1cc(C(=O)CSc2n[nH]c(-c3ccccc3F)n2)c(C)n1Cc1cccs1 | i | i | -3.24 | -10.2* | -11.7 | i | 91.7* | i
CC(C)NC(=O)Nc1cccc2c1O[C@H](CN(C)C(=O)NC1CCCCC1)[C@@H](C)CN([C@H](C)CO)C2=O | . | . | . | i | . | . | . | .
O=C1c2ccccc2C(Nc2ccc3c(c2)OCO3)N1Cc1ccco1 (stereo not given) | i | i | 0.36 | i | -14.1 | i | . | .
O=C(O)CN1C(=O)/C(=C\c2cc(Br)ccc2OCc2ccc(Cl)cc2)SC1=S | i | i | 0.28 | i | -0.9 | i | . | .
COc1ccc(OC)c(C2(O)CSC(=Nc3cccnc3)N2Cc2ccco2)c1 (stereo not given) | i | i | -0.34 | -10.9* | -15.9 | i | 0.0 | i
CCn1c(SCC(=O)Nc2oc(-c3ccccc3)c(-c3ccccc3)c2C#N)nnc1-c1ccncc1 | i | i | 0.73 | -9.27* | -11.4 | i | 117.7* | 0.137*
CC(C)Cn1c(N)c(C(=O)COC(=O)/C=C/c2ccccc2)c(=O)n(C)c1=O | i | i | 0.03 | i | -22.0 | i | . | .
O=S(=O)(c1cccs1)N1CCC(CO)(Cc2cccc(F)c2)CC1 | i | i | 0.2 | i | -19.2 | i | . | .
CC1(C)CC(=O)c2cc(OCC(=O)N3CCN(c4ccccc4F)CC3)ccc2O1 | i | i | -0.22 | i | -8.8 | i | . | .
COc1ccc(NC(=O)CNC(=O)C23CC4CC(CC(C4)C2)C3)c(OC)c1 | i | i | -2.04 | i | -14.5 | i | . | .
